Test results published in ChEMBL document CHEMBL1123264, “Conformationally restricted congeners of hypotensive and platelet aggregation inhibitors: 6-aryl-5-methyl-4,5-dihydro-3(2H)-pyridazinones derived from 5H-indeno[1,2-c]pyridazine” (J Med Chem, 1986).
Activity calls are given as the source filed them. No cut-off for these calls is given here.

Tests used:
[1] = species: Cavia porcellus; assay: Compound was tested in vitro for antiaggregation induced by collagen (0.8 ug/mL) in guinea pig PRP; type: functional
Summary of the method: (§1)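 Born method. Citrated (3.8%, 1:10) aortic blood from fasted male guinea pigs under pentobarbital, centrifuged to give platelet-rich plasma. Incubated 10 min at room temperature with compound at 66 μM. Aggregation triggered by ADP, equine tendon collagen or thrombin. Result is % inhibition vs controls, mean of five experiments; thrombin values read at 2 or 4 min.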

[2] = (§2) Relative activity with respect to the dihydralazine was determined; type: functional
Summary of the method: (§3)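 SH rats, fasted, given a single oral dose of 12.5 mg/kg in 1% methylcellulose by gavage. Tail-cuff systolic pressure read hourly; area under the curve taken over 0–6 h. Dihydralazine was the reference; relative activity is AUC(dihydralazine)/AUC(compound), and a smaller AUC means higher activity.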

[3] = species: Cavia porcellus; assay: Compound was tested in vitro for antiaggregation induced by 0.5 uM ADP in guinea pig PRP; type: functional; summary of the method: as §1
[4] = species: Cavia porcellus; assay: Compound was tested in vitro for antiaggregation induced by thrombin at 0.625 IU/mL in guinea pig PRP after 2 min; type: functional; summary of the method: as §1
[5] = species: Mus musculus; assay: In vitro antithrombotic activity in mouse; type: functional; conditions: in the assay text read “In vivo” for “In vitro”
Summary of the method: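 Male Swiss mice, 20–30 g, 10/group. Oral dose in 1% hydroxymethylcellulose, equimolar to ASA 20 mg/kg. At 1 h, iv tail injection of collagen (200 μg/mL) plus adrenaline (200 μM), 10 mL/kg, after warming at 27 °C. Death or hind-limb paralysis over 15 min counted; % protection = (Nc−Nt)/Nc×100.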

[6] = species: Rattus norvegicus; assay: Dose that lowers blood pressure by 25 mm Hg was determined in spontaneous hypertensive rats (SHR); type: functional
Summary of the method: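 Conscious SH rats, 150–200 g, fasted 12 h, warmed at 33 °C for 30 min before tail-cuff plethysmography of systolic pressure. Suspension in 1% methylcellulose by gavage at 1.56, 3.125, 6.25, 12.5 and 25 mg/kg, 6 rats/dose, read hourly for 6 h. ED25 is the dose lowering pressure by 25 mmHg at peak, taken from log dose-response curves.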

[7] = species: Cavia porcellus; assay: In vitro inhibition of platelet aggregation induced by 0.5 uM ADP (irreversible activity) was determined in guinea pig PRP; type: functional; summary of the method: as §1
[8] = test system: Rattus norvegicus; assay: Compound was evaluated for its antiinflammatory activity in rat by Carrageenan paw edema test; type: functional
Summary of the method: (§4)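 Male Sprague-Dawley rats, 130–150 g, fasted 18 h, 8/group. Compound in 1% carboxymethylcellulose by gavage; 1 h later 0.1 mL 1% carrageenin injected into the right hind paw. Paw volume measured by plethysmometer at 0, 1 and 3 h. Inhibition at 3 h vs vehicle controls; ED50 is the dose giving 50% inhibition.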

[9] = species: Cavia porcellus; assay: Compound was tested in vitro for antiaggregation induced by thrombin at 0.625 IU/mL in guinea pig PRP after 4 min; type: functional; summary of the method: as §1
[10] = species: Rattus norvegicus; assay: Compound was evaluated for its antiulcer activity in rat; type: functional
Summary of the method: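 Male Sprague-Dawley rats, 180–250 g, 8/group, fasted 24 h with water. Compound by gavage right after indomethacin 15 mg/kg ip. Stomachs examined 5 h later under a 10× microscope; lesion number and severity scored on an arbitrary scale. ED50 is the dose reducing lesions by 50%.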

[11] = Compound was tested for its lethality in vivo in mouse; type: ADME, organism-based
[12] = (§5) Area under curve was determined for 0-6 hr duration using dihydralazine as reference drug for the peak blood pressure; type: ADME; design: concentration or dose not given beside the values; summary of the method: as §3
[13] = species: Cavia porcellus; assay: Compound was tested in vitro for its antiaggregation induced by thrombin at 0.625 IU/mL in guinea pig PRP after 4 min; type: functional; summary of the method: as §1
[14] = species: Rattus norvegicus; assay: (§6) relative activity with respect to the dihydralazine was determined; type: functional; summary of the method: as §3
[15] = test system: Rattus norvegicus; assay: Compound was evaluated for its antiinflammatory activity in rat by Carrageenan paw edema test; Inactive; type: functional, organism-based; summary of the method: as §4
[16] = species: Rattus norvegicus; assay: as §2; type: functional; summary of the method: as §3
[17] = species: Rattus norvegicus; assay: Antihypertensive activity in normotensive rats; type: functional
Summary of the method: (§7)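 Unanesthetized male Sprague-Dawley rats, 150–200 g, fasted 12 h, warmed at 33 °C for 30 min. Oral dosing at 6.25, 12.5 and 25 mg/kg; dihydralazine 0.78–6.25 mg/kg po. Tail-cuff systolic pressure read hourly for 6 h, 6 rats/dose. ED25 is the dose lowering pressure by 25 mmHg at peak, taken from log dose-response curves.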

[18] = as §6; type: functional; summary of the method: as §3
[19] = species: Rattus norvegicus; assay: as §5; type: functional, organism-based; summary of the method: as §3
[20] = species: Rattus norvegicus; assay: Compound was tested for antihypertensive activity in normotensive rats and the dose that lowered by 25 mmHg of the blood pressure was determined; type: functional; summary of the method: as §7

`CC(Cl)C(=O)Nc1ccc2c(c1)CC1CC(=O)NN=C21` (stereo not drawn) gave an Activity [1] of 60, an Activity [2] of 0.66 and an Activity [3] of 48. It also gave an Activity [4] of 84, an Activity [5] of 62 and an ED25 [6] of 10 mg/kg. It also gave an Activity [7] of 40, an ED50 [8] of 155 mg/kg and an Activity [9] of 83. The ED50 [10] was 0.3 mg/kg, the LD50 [11] was 1000 mg/kg and the AUC units [12] was 27140.
For `CC(=O)Nc1ccc2c(c1)CC1CC(=O)N(C)N=C21` (stereo not drawn), the Activity [1] was 40, the Activity [3] was 4 and the Activity [4] was 5. For the same compound, the Activity [13] was 37, the Activity [5] was 50 and the ED25 [6] was 15 mg/kg. It also gave an Activity [7] of 23, an Activity [14] of 0.6 and an LD50 [11] of 1000 mg/kg. For the same compound, the ED50 [15] was “inactive” and the AUC units [12] was 31960.
With `Nc1ccc2c(c1)CC1CC(=O)NN=C21` (stereo not drawn) the Activity [1] was 58, the Activity [3] was 31 and the Activity [4] was 44. It also gave an Activity [5] of 87, an ED25 [6] of 2.6 mg/kg and an Activity [7] of 66. The ED50 [8] was 40.8 mg/kg, the Activity [9] was 34 and the ED50 [10] was 100 mg/kg. For the same compound, the Activity [16] was 0.74, the LD50 [11] was 308 mg/kg and the AUC units [12] was 24350.
For `CN1N=C2c3ccc(N)cc3CC2CC1=O` (stereo not drawn), the Activity [1] was 26, the Activity [3] was 7 and the Activity [4] was 36. For the same compound, the Activity [5] was 58, the ED25 [6] was 15.5 mg/kg and the Activity [7] was 33. For the same compound, the Activity [9] was 37, the Activity [16] was 0.49 and the LD50 [11] was 750 mg/kg. The ED50 [15] was “inactive” and the AUC units [12] was 36740.
Compound `CC(=O)Nc1ccc2c(c1)CC1CC(=O)NN=C21` (stereo not drawn) has an Activity [1] of 73, an Activity [3] of 45 and an Activity [4] of 95. It also gave an Activity [5] of 100, an ED25 [6] of 2.6 mg/kg and an Activity [7] of 81. It also gave an ED25 [17] of 25 mg/kg, an ED50 [8] of 160 mg/kg and an Activity [9] of 100. It also gave an ED50 [10] of 0.3 mg/kg, an Activity [16] of 1.02 and an LD50 [11] of 1000 mg/kg. It also gave an AUC units [12] of 17560.
`N/N=c1\[nH][nH]/c(=N\N)c2ccccc12` [DIHYDRALAZINE] gave an Activity [18] of 1, an ED25 [6] of 0.72 mg/kg and an AUC units [19] of 17900. It also gave an ED25 [20] of 3.12 mg/kg.
